The values below come from ChEMBL document CHEMBL1150807, “Daucane sesquiterpenes from Ferula hermonis” (J Nat Prod, 2001).

≈ marks a conversion by molar mass, not a printed value. Calls of active or inactive are those of the source. The calls are words filed in the database; no cut-off is given here.

Test [1] concerns Staphylococcus aureus. The experiment in a line: Antimicrobial activity against Staphylococcus aureus ATCC 29213. The test is classed as functional, organism-based. The procedure, abridged: (§1)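 Broth microdilution in duplicate. Samples are dissolved in DMSO, serially diluted in normal saline, and mixed with inoculum from subcultured organism diluted in its incubation broth. The top final concentration is 50 µg/mL for pure compounds and 500 µg/mL for crude extracts. Controls are tetracycline, growth and media blank. OD630 is read before and after incubation, and percent growth is plotted against concentration to give IC50/MIC. MBC is found by plating 5 µL from each duplicate on agar.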

Test [2] deals with Staphylococcus aureus. The experiment in a line: Antimicrobial activity against methicillin-resistant Staphylococcus aureus ATCC 43300. The test is classed as functional, organism-based. The procedure, abridged: as §1
For another test, the system named is Candida albicans. The experiment in a line: Antimicrobial activity against Candida albicans ATCC 90028. The test is classed as functional. Put shortly:
(§2)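 Subcultured organism diluted in its incubation broth for the inoculum. Samples were dissolved in DMSO, serially diluted in normal saline and tested in duplicate, starting at a final 50 µg/mL for pure compounds and 500 µg/mL for extracts. Growth and media-only controls were included. OD630 was read before and after incubation, and IC50/MIC was taken from percent growth versus concentration. MFC/MBC came from 5 µL subcultured onto agar.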

In a further test the test system is Cryptococcus neoformans. The experiment in a line: Antimicrobial activity against Cryptococcus neoformans ATCC 90113. Format: functional. The procedure, abridged:
as §2

The next test concerns Aspergillus fumigatus. The experiment in a line: Antimicrobial activity against Aspergillus fumigatus ATCC 90906. The test is classed as functional. Put shortly:
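Growth was removed from a slant into 50 mL YPD broth for the inoculum. DMSO-dissolved samples were serially diluted in saline and run in duplicate, starting at a final 50 µg/mL for pure compounds and 500 µg/mL for extracts. Amphotericin B reference, growth and blank controls were included. Endpoints were read visually. MFC came from 5 µL of each duplicate transferred to agar.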

A further test deals with Pseudomonas aeruginosa. The experiment in a line: Antimicrobial activity against Pseudomonas aeruginosa ATCC 27853. Format: functional. Put shortly:
as §2

The test system of test [3] is Mycobacterium intracellulare. The experiment in a line: Antimicrobial activity against Mycobacterium intracellular ATCC 23068. Format: functional. The procedure, abridged: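 Inoculum was subcultured organism diluted in its incubation broth. Samples were dissolved in DMSO, serially diluted in saline and run in duplicate, with final concentrations starting at 50 µg/mL for pure compounds and 500 µg/mL for extracts. Tetracycline reference, growth and blank controls were included. Plates were inspected visually. MBC came from 5 µL of each well plated on agar.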

For `CC1=CC[C@@]2(C)CC[C@@](O)(C(C)C)[C@@H]2[C@@H](O)C1`, the outcome in the test on Staphylococcus aureus [1], in the test on Staphylococcus aureus [2], in the test on Candida albicans, in the test with Cryptococcus neoformans, in the test on Aspergillus fumigatus and in the test with Pseudomonas aeruginosa was inactive. Also, the outcome in test [3] was inactive.
As for `CC(C)[C@]1(O)CC[C@]2(C)C[C@@H]3O[C@]3(C)C[C@H](O)[C@H]21`, the result in the test with Staphylococcus aureus [1], with Staphylococcus aureus [2], in the test on Candida albicans, in the test with Cryptococcus neoformans, in the test on Aspergillus fumigatus and with Pseudomonas aeruginosa was inactive. For the same compound, in test [3], the result was inactive.
Turning to `CC1=CC[C@@]2(C)CC[C@@](O)(C(C)C)[C@@H]2[C@@H](OC(=O)c2ccccc2)C1`, the result in the test with Staphylococcus aureus [1], in the test with Staphylococcus aureus [2], in the test with Candida albicans, with Cryptococcus neoformans, in the test on Aspergillus fumigatus and in the test on Pseudomonas aeruginosa was inactive. In test [3], the outcome was inactive.
As usually defined, the IC50 is the midpoint of a concentration-inhibition curve. High values mean weaker potency, low ones greater potency. The MIC is the lowest concentration that inhibits growth of the organism. Low readings indicate greater potency, high ones weaker potency. For `CC(C)C1=C2CCC(COC(=O)c3ccc(O)cc3)=CC[C@@]2(C)CC1`, the figures for the IC50 in the test with Staphylococcus aureus [1] and with Staphylococcus aureus [2] were 1.5 µg/mL (≈ 4.41 µM) and 2 µg/mL (≈ 5.87 µM), respectively. For the same compound, the minimum inhibitory concentration (MIC) (against Candida albicans; against Cryptococcus neoformans; against Aspergillus fumigatus; against Pseudomonas aeruginosa; in test [3]) was 6.25 µg/mL (≈ 18.4 µM) throughout.
`COc1cc(C(=O)OCC2=CC[C@@]3(C)CCC(C(C)C)=C3CC2)ccc1O`: the result in the test with Staphylococcus aureus [1], in the test on Staphylococcus aureus [2], with Candida albicans, in the test on Cryptococcus neoformans, with Aspergillus fumigatus and in the test with Pseudomonas aeruginosa was inactive. Also, the outcome in test [3] was inactive.
